{
  "source": "ChEMBL document CHEMBL4184225",
  "about": "“Discovery of selective 2,4-diaminoquinazoline toll-like receptor 7 (TLR 7) agonists” (Bioorg Med Chem Lett, 2018)",
  "species": "Homo sapiens",
  "assay": "Selectivity index, ratio of MEC for agonist activity at human TLR8 expressed in HEK293 cells to MEC for agonist activity at human TLR7 expressed in HEK293 cells as",
  "assay_type": "cell-based",
  "outline": "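Ratio of TLR8 to TLR7 LEC from HEK293 NFκB-luciferase reporter assays. Cells were transiently transfected with TLR7 or TLR8 construct plus NFκB-luc and treated with compound for 6 h at 37°C. LEC is the lowest concentration with signal at least two-fold above the assay SD, from quadruplicate dose-response curves.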",
  "data": [
    {"smiles": "CCCCOc1nc(N)c2c(n1)N(Cc1cccc(CN3CCCC3)c1)CC(=O)N2", "values": [
      {"measurement": "Ratio", "value": 30}
    ]}
  ]
}
